Results on 18 compounds are retold here after ChEMBL document CHEMBL1137151, “Novel factor Xa inhibitors based on a 2-carboxyindole scaffold: SAR of P4 substituents in combination with a neutral P1 ligand” (Bioorg Med Chem Lett, 2004).

What is called pKi is the negative decadic logarithm of the Ki, by convention in mol/L. Read a low pKi as a large Ki. A word on the Ki: it is the dissociation constant of the complex between target and ligand, obtained from inhibition or displacement. Low values mean tighter binding, high ones weaker binding. By pIC50 is commonly meant −log10 of the IC50, conventionally taken in molar units.

Structures are written as SMILES. pIC50, pKi: −log10 of the molar value. Bounds are passed on as bounds.

In assay [1] the target is Coagulation factor X (Homo sapiens, UniProt P00742). As to the kind of experiment: Inhibitory activity against serine protease factor Xa.
Chain of Coagulation factor X (P00742 41-179 limits assumed): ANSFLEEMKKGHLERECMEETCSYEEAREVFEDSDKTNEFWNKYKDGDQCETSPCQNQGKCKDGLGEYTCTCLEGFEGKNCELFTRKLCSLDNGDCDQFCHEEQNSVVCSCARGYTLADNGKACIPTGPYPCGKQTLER
Chain of Coagulation factor X (P00742 235-488 limits assumed): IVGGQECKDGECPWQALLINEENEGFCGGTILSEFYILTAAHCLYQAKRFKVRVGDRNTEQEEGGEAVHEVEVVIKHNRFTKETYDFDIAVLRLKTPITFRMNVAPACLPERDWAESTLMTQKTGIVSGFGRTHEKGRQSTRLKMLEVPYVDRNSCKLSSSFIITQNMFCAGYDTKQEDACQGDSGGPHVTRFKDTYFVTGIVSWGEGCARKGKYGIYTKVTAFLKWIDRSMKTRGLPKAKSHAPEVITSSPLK
Assay [2] addresses T1, Prothrombin (Homo sapiens, UniProt P00734). As to the kind of experiment: Inhibitory activity against coagulation factor II (thrombin).
Assay [3] addresses Trypsin (Homo sapiens, UniProt P07477+P07478+P35030). Put plainly: Inhibitory activity against coagulation factor trypsin. The format is protein assay.
Assay [4] has as its target T1, Prothrombin. Put plainly: Inhibitory concentration in dilute prothrombin time assay. The format is functional. A digest of the protocol:
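Dilute prothrombin time assay, run as PT with diluted thromboplastin reagent. The value is the inhibitor concentration giving 50% inhibition of dPT.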

The target of assay [5] is Tissue-type plasminogen activator (Homo sapiens, UniProt P00750). Put plainly: Inhibitory activity against human tissue plasminogen activator.
Chain of Tissue-type plasminogen activator (P00750 whole entry): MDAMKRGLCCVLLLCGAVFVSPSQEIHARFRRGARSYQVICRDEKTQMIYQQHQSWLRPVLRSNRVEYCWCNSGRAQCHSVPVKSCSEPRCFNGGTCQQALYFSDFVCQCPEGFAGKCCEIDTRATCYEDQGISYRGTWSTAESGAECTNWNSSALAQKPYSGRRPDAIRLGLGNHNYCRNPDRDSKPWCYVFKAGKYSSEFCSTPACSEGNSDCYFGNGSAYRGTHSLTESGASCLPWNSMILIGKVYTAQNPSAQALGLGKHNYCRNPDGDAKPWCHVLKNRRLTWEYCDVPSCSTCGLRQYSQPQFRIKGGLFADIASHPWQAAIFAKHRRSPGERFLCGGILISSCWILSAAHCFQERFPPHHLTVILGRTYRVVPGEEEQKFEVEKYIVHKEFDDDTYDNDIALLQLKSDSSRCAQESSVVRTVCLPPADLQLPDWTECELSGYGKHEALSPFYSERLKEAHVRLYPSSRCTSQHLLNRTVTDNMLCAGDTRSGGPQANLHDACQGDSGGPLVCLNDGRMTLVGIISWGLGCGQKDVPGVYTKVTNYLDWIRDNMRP
Assay [6] deals with T1, Prothrombin. As to the kind of experiment: Concentration required to double plasma clotting prothrombin time. The format is functional, cell-free. A digest of the protocol:
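Standard plasma coagulation assays, APTT and PT respectively. The value is the inhibitor concentration that doubles plasma clotting time.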

In the case of `CC(C)N1CCC(CNC(=O)c2cc3ccccc3n2Cc2cc(-c3ccc(Cl)s3)on2)CC1`, in assay [1], the pKi is 6.79.

The compound `CC(C)N1CC(CNC(=O)c2cc3ccccc3n2Cc2cc(-c3ccc(Cl)s3)on2)C1` showed a pKi in assay [1] of 6.08.

`O=C(NC1CCN(C2CCCCC2)CC1)c1cc2ccccc2n1Cc1cc(-c2ccc(Cl)s2)on1` gave a pKi in assay [1] of 6.97.

In assay [1], `CS(=O)(=O)N1CCC(NC(=O)c2cc3ccccc3n2Cc2cc(-c3ccc(Cl)s3)on2)CC1` had a pKi of 6.90.

Turning to `CC(C)CN1CC(NC(=O)c2cc3ccccc3n2Cc2cc(-c3ccc(Cl)s3)on2)C1`, the pKi in assay [1] was 6.46.

The compound `O=C(c1cc2ccccc2n1Cc1cc(-c2ccc(Cl)s2)on1)N1CCC(Oc2ccncc2)CC1` gave a pKi in assay [1] of 5.54.

Compound `O=C(NC1CCN(C2CCCC2)CC1)c1cc2ccccc2n1Cc1cc(-c2ccc(Cl)s2)on1` gave a pKi in assay [1] of 7.15. This pKi is 1.61 log units higher than that of the compound before.

`CC(C)N1CC(NC(=O)c2cc3ccccc3n2Cc2cc(-c3ccc(Cl)s3)on2)C1` gave a pKi in assay [1] of 6.65. This pKi lies 0.50 log units lower than the previous one.

Compound `O=C(NC1CCN(C2CCOCC2)CC1)c1cc2ccccc2n1Cc1cc(-c2ccc(Cl)s2)on1` had a pKi in assay [1] of 7.02.

Regarding `O=C(NC1CCN(c2ccncc2)CC1)c1cc2ccccc2n1Cc1cc(-c2ccc(Cl)s2)on1`, the pKi in assay [2] was < 5.00; in assay [5], < 4.00. Besides, the Ki in assay [3] is > 100000 nM. The same compound gave a pIC50 in assay [4] of 6.64. This compound also came in with a Concentration in assay [6] of 6.04 µM.

Consider `CCCN1CCC(NC(=O)c2cc3ccccc3n2Cc2cc(-c3ccc(Cl)s3)on2)CC1`, for which the pIC50 in assay [4] was 5.81. Also, the Concentration in assay [6] is 15.6 µM.

As to `CC(C)N1CCC(NC(=O)c2cc3ccccc3n2Cc2cc(-c3ccc(Cl)s3)on2)CC1`, the figures for the pKi in assay [2] and in assay [5] were 5.56 and < 4.00, respectively. The Ki in assay [3] is > 100000 nM. In assay [4], this compound gave a pIC50 of 6.38. The compound further came in with a Concentration in assay [6] of 5.41 µM.

`O=C(NC1CCN(C2CC2)CC1)c1cc2ccccc2n1Cc1cc(-c2ccc(Cl)s2)on1`: the pKi is 5.09 in assay [2] and < 4.00 in assay [5]. For the same compound, in assay [3], the Ki was > 100000 nM. The pIC50 in assay [4] is 5.75. The compound also came in with a Concentration in assay [6] of 19.6 µM.

In the case of `CC(C)N1CC[C@@H](NC(=O)c2cc3ccccc3n2Cc2cc(-c3ccc(Cl)s3)on2)C1`, the negative-log Ki (pKi) in assay [2] is < 5.00; in assay [5], < 4.00. Besides, the Ki in assay [3] is > 100000 nM. The pIC50 in assay [4] is 6.21. In addition, the Concentration in assay [6] worked out at 13.7 µM.

Turning to `O=C(NC1CN(c2ccncc2)C1)c1cc2ccccc2n1Cc1cc(-c2ccc(Cl)s2)on1`, the results for the pKi in assay [2], in assay [5] and in assay [1] were < 5.00, < 4.00 and 7.92, respectively. In addition, the Ki in assay [3] was > 100000 nM. The pIC50 in assay [4] is 6.43. The same compound registered a Concentration in assay [6] of 6.2 µM.

Take `CCN1CCC(NC(=O)c2cc3ccccc3n2Cc2cc(-c3ccc(Cl)s3)on2)CC1`: the pKi in assay [2] is < 5.00; in assay [5], < 4.00. Further, in assay [3], the Ki is > 100000 nM. The same compound gave a pIC50 in assay [4] of 6.43. Also, in assay [6], the Concentration came out at 9.02 µM.

`CN1CCC(NC(=O)c2cc3ccccc3n2Cc2cc(-c3ccc(Cl)s3)on2)CC1`: the figures for the pKi in assay [2] and in assay [5] were < 5.00 and < 4.00, respectively. Moreover, in assay [3], the Ki was > 100000 nM. For the same compound, in assay [4], the pIC50 is 5.81. The compound also returned a Concentration in assay [6] of 30.7 µM.

As to `O=C(c1cc2ccccc2n1Cc1cc(-c2ccc(Cl)s2)on1)N1CCC(Nc2ccncc2)CC1`, the pKi in assay [2] was 5.50; in assay [5], 4.19. Moreover, in assay [3], the Ki is > 100000 nM. The same compound gave a pIC50 in assay [4] of 6.72. The same compound displayed a Concentration in assay [6] of 5.78 µM.
